Screens from PubChem.
HTRA1 inhibitor: blocks human HTRA1 serine peptidase | recombinant HTRA1, FP-rhodamine activity-based probe, fluorescence polarization | AID 504803 | actives 0.5% (n = 340,000) | inhibition, % at 5.96 µM | Q92743; in the data active = inhibition above about 36%;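 note: 0% = enzyme with DMSO and 100% = wells lacking enzyme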
SIAE inh: inhibitors of human sialic acid acetylesterase SIAE | Q9HAT2 | SIAE FP-Rh probe binding, fluorescence polarization | inhibition, % at 9.66 µM | actives 0.69% (n = 370,000) | AID 1053197;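 active = inhibition above a cutoff: mean of compounds within the control limits plus 3 SD of those, cut at about 17% in these data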;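 note: 0% = plate median of compound wells and 100% = probe without SIAE protein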
DDE Tn6 FP inh: inhibitors of Tn6 peptide binding to human fibrin DD(E); P02675; Fibrin DD(E) TRITC-Tn6 fluorescence polarization displacement; inhibition, % at 8.3 µM; actives 0.21% (n = 370,000); AID 720509;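 active = inhibition above a per-campaign cutoff: mean of compounds within control limits plus 3 SD, cut at about 15% in these data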;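 note: 0% = median of all compound wells on the plate and 100% = blocking peptide control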
TCR-CD3 inh: human TCR-CD3 binding inhibition | inhibition, % at 9.4 µM | TAMRA-labeled TCR probe fluorescence, biochemical | AID 651800 | actives 0.37% (n = 360,000); in the data active = inhibition above about 19%;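 note: recombinant mutant TCR 2C K166C tagged with TAMRA read by polarization; 0% = receptor in buffer alone and 100% = receptor with positive control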
DDE Tn7 FP inh: disrupts Tn7 cyclic peptide binding to fibrin D-Dimer-E complex; FP displacement of FITC-Tn7 peptide from fibrin DD(E); 0% = median of compound wells per plate; inhibition, % at 8.3 µM; actives 0.13% (n = 370,000); AID 720508;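 active = inhibition above the mean of compounds falling within the control limits plus 3 SD of them, cut at about 14% in these data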;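 note: 0% = plate median of compound wells and 100% = 10 µM Aha-Tn7 peptide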
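Test system – human fibrin DD(E) · Times – 10 min preincubation, 3 h with tracer, room temperature · Detection – fluorescence polarization of the labelled Tn7 tracer · Measure – percent inhibition normalized to high-control wells · Benchmarks – high control wells with 10 µM unlabelled Aha-Tn7 peptide (full inhibition) · Repeats – singlicate testing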
mABHD4 FP: ABHD4 (mouse) inhibition, primary FP screen | AID 720543 | inhibition, % at 8.92 µM | actives 0.54% (n = 370,000) | purified mABHD4, FP-Rh probe fluorescence polarization | Q8VD66;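 active = inhibition exceeding the mean over every tested compound plus 3 SD, cut at about 30% in these data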;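 note: 0% = plate median of compound wells and 100% = S159A mutant with DMSO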
Target sequence (Q8VD66 whole entry, looked up): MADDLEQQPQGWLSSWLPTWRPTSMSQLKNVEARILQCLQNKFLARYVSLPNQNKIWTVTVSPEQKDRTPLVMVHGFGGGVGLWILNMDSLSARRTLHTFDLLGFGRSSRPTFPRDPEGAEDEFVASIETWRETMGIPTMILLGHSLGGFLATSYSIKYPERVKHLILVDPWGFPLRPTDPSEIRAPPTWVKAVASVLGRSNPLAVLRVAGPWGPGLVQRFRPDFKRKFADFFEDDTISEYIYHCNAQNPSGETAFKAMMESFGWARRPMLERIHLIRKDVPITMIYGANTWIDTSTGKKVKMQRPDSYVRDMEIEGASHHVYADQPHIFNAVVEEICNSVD
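assay system = mABHD4 protein | compound dosing = single nominal dose of 8.92 µM, 0.89% DMSO final | read-out basis = percent inhibition of probe binding, normalized to plate controls | schedule = Enzyme–compound pre-incubation 45 min, then probe 60 min, both 25 °C | detection = fluorescence polarization, excitation 525 nm, emission 598 nm, BODIPY TMR filters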
mABHD4 conf: confirmation of mouse ABHD4 inhibitors. shares compounds with mABHD4 FP. purified mABHD4, FP-Rh probe fluorescence polarization. inhibition, % at 8.92 µM. actives 55% (n = 1,800);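 active = mean inhibition across replicates above the hit cutoff set in the primary screen, cut at about 30% in these data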;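 note: 0% = wild-type ABHD4 with DMSO and 100% = catalytically dead S159A mutant with DMSO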
* = called active by the depositor; . = no result given; ! = not confirmed by another sample. Most compounds without a hit are left out; they make up all but 1.8% or so of the library.

SMILES	HTRA1 inhibitor	SIAE inh	DDE Tn6 FP inh	TCR-CD3 inh	DDE Tn7 FP inh	mABHD4 FP	mABHD4 conf
Oc1ccc2ccccc2c1N=Nc1ccc(F)cc1	8	-14	-5	-2	-8	-4	.
COc1ccc(N/N=C/c2c(C(=O)O)ccc3ccccc23)cc1	8	-3	-8	5	-2	20	.
COC(=O)c1cc2c(c3c4cc(OC)ccc4n(S(=O)(=O)c4cccc(C)c4)c13)C(=O)N(C)C2	.	1	7	0	12	-12	.
COc1cccc(NC(=O)C2CCN(S(=O)(=O)c3ccc4[nH]c(=O)oc4c3)CC2)c1	2	-7	-8	-2	-1	42*	43*
Cc1ccc2c(c1)N(CCCC(=O)NCc1c(F)cccc1F)C(=O)CO2	.	-2	4	.	9	-6	.
COc1cc2c(oc(=O)c3cc(C)cc(OC)c32)c2c(C3OC(C)C(O)C(C)(O)C3O)ccc(O)c12 (stereo not drawn)	7	-3	-10	5	-3	38*	14
CN(N)c1nc(-c2ccccc2)cc(-c2ccccc2)n1	7	7	-5	2	4	-3	.
CCOC(=O)C1=C(C)N=c2s/c(=C\c3ccc(O)c([N+](=O)[O-])c3)c(=O)n2C1c1ccccc1OC (stereo not drawn)	21	4	3	-6	-1	37*	63*
CN(C)S(=O)(=O)N1C(=O)c2ccccc2C1=O	4	-4	-1	-4	-5	-5	.
COc1ccc(CNS(=O)(=O)/C=C/c2ccc(OC)cc2CNC(=O)OC(C)(C)C)cc1	.	-5	4	.	-5	-11	.
Nn1c(SCC(=O)Nc2ccc(OCc3ccccc3)cc2)nnc1-c1cc(-c2ccc(F)cc2)n[nH]1	.	1	3	.	-2	4	.
COc1ccc(OCC(C)CN2CCC(C(O)(c3ccccc3)c3ccccc3)CC2)cc1 (stereo not drawn)	.	-3	-3	.	-7	-2	.
O=C(O)c1ccc(N/N=C/c2ccc(-c3ccccc3Cl)o2)cc1	-2	14	-2	0	1	40*	46*
COc1cccc(Nc2nc(NCCO)c3ccccc3n2)c1	5	10	-7	-9	1	39*	47*
CCC(NC(=O)C1CCCN(c2ncccn2)C1)c1ccccc1 (stereo not drawn)	.	-5	1	.	0	-5	.
O=C1C=C(Nc2ccccc2O)c2ccccc2C1=O	26	6	10	3	8	48*	-5
COc1cc(Cl)cc(C(c2c(C(=O)O)[nH]c3ccccc23)c2c(C(=O)O)[nH]c3ccccc23)c1O	2	7	-2	12	0	43*	55*
COC(=O)C1CN(C2CCCC2)CCS(=O)(=O)N1Cc1ccc(F)cc1 (stereo not drawn)	.	-1	0	.	-8	-4	.
COc1ccc(/C=N/Nc2nc(-c3ccc(C)cc3)c(NC(C)=O)s2)cc1OC	3	1	7	0	4	5	.
COC(=O)[C@@H](Cc1c[nH]c2ccccc12)NCc1cccc(B(O)O)c1	11	3	-2	6	10	67*	61*
C/C(=N\NC(=O)c1cccc(Cl)c1)c1cccc(NC(=O)c2ccco2)c1	-16	1	3	-4	-6	-2	.
Cc1occc1C(=O)NNC(=O)Nc1ccc(F)cc1F	-1	-2	2	2	-1	0	.
CC1=C(CCN2CCN(C3CCCC3)C(CCO)C2)C(C)(C)CCC1 (stereo not drawn)	-9	2	-5	-2	0	61*	-12
COc1ccc(NC(=O)c2sc(NC(=O)COc3ccccc3)nc2C)cc1	-5	-9	-5	-1	-3	50*	60*
COc1cccc2sc(NN)nc12	28	0	-4	-2	2	92*	44*
SMILES	HTRA1 inhibitor	SIAE inh	DDE Tn6 FP inh	TCR-CD3 inh	DDE Tn7 FP inh	mABHD4 FP	mABHD4 conf
Cc1ccc2c(c1)c(Sc1ccccc1)c(CC(=O)O)n2C	1	2	6	-2	-5	30*	35*
COC(=O)[C@]12C[C@H](CC(=O)NCc3ccc(C)o3)C(=O)N(CCC3=CCCCC3)C1=C[C@H](C(C)C)O[C@@H]2C1CC1	.	4	-4	.	5	6	.
COc1cccc(N(C)C(=O)[C@@H](C)[C@@H](O)c2ccc(C(C)=O)cc2)c1	.	-4	5	.	4	6	.
COc1ccc(-n2nnnc2SCC(N)=O)cc1	9	0	-5	-2	-7	2	.
COc1ccc2ccccc2c1/C=N/Nc1cccc(C(=O)O)c1	6	15	0	14	3	37*	32*
CC(C)(C)c1ccc(-c2cc(NC(=O)Cc3c[nH]c4ccccc34)ccc2Nc2cccnc2)cc1	.	11	5	-4	5	41*	55*
Oc1cccc(-c2nnc(-c3cccc(O)c3)nn2)c1	-1	-1	-10	3	6	42*	60*
N#C/C(C(=O)N1CCCCC1)=C1\Nc2ccccc2S1	2	2	-3	-6	5	11	.
CCOc1ccc(S(=O)(=O)N(CC(=O)NCc2cccnc2)c2ccc(C)cc2)cc1	-6	0	-7	3	-3	4	.
COc1ccc(-c2nnc(SCC(=O)NN=C(C)c3cccc4ccccc34)n2-c2ccccc2)cc1	.	8	-3	.	-4	-9	.
COc1cccc(C2CC(c3ccc(NS(C)(=O)=O)cc3)=NN2C(=O)c2ccccc2)c1OC (stereo not drawn)	-10	6	0	1	-5	44*	55*
CNc1ccc(/C=C(\CCC(=O)O)c2nc3ccccc3s2)cc1[N+](=O)[O-]	8	-14	-10	1	1	47*	54*
CC1=C(O)C(=O)C(C2=C(O)C(=O)C(C)=C(O)C2=O)=C(O)C1=O	33	7	5	0	-3	40*	38*
O=C(/C=C/Nc1ccc(Nc2ccccc2)cc1)c1cccs1	33	11	-4	-1	4	34*	-2
COc1cc(/C=C2/C(=O)NN(c3cccc(Cl)c3)C2=O)cc(OC)c1O	6	9	2	2	-1	36*	16
O=C(NNC(=O)c1ccccc1-n1cccc1)c1cccc(Cl)c1	2	-4	-2	-6	0	-5	.
Cc1cc(C)cc(NCc2cc3c(cc2[N+](=O)[O-])OCO3)c1	6	11	-2	9	-5	31*	14
COC(=O)c1cccc(OC[C@@H](O)CN2CCC(C(O)(c3ccccc3)c3ccccc3)CC2)c1	.	-5	5	.	-2	-2	.
